Active and inactive are the calls of the source.
What was measured:
HCT-116 [1] = test: Increase in HPSE protein level in human HCT116 cells at 20 uM after 3 days by Western blotting; format: functional
Outline: (§1)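 Treated cells (3 days unless stated; HCT-116 also 24 h) washed in ice-cold PBS, lysed in RIPA with protease inhibitors; equal protein (5–20 μg, BCA) run on 4–15% Tris-HCl gel, transferred to nitrocellulose, blocked in 5% milk/TBST, primary antibody 2 h RT or overnight 4 °C, HRP secondary 1 h; chemiluminescence, densitometry. β-actin antibody also used. Two independent experiments.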

HCT-116 [2] = test: Increase in HPSE protein level in human HCT116 cells at 25 uM after 3 days by Western blotting; format: functional; outline: as §1
MDA-MB-231 [3] = test: Increase in TGF-beta1 mRNA expression in human MDA-MB-231 cells at 75 uM after 3 days by qRT-PCR; format: functional, cell-based
HCT-116 [4] = test: Decrease in EGR1 mRNA expression in human HCT116 cells after 3 days by qRT-PCR; format: functional, cell-based
MDA-MB-231 [5] = test: Increase in EGR1 mRNA expression in human MDA-MB-231 cells at 45 uM after 3 days by qRT-PCR relative to control; format: functional
MDA-MB-231 [6] = test: Increase in NQO1 mRNA expression in human MDA-MB-231 cells at 45 uM after 3 days by qRT-PCR; format: functional, cell-based
HCT-116 [7] = test: Growth inhibition of human HCT116 cells after 3 days; format: functional, cell-based
Outline: (§2)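 Cells seeded in 6-well plates (MDA-MB-231 2.0–2.7×10^5, HCT-116 1.0×10^5 cells/well) with analog in ethanol (vehicle <0.5% v/v), grown 3 days at 37 °C, 5% CO2; cell numbers by Coulter particle counter, two 100 μl counts per sample.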

MDA-MB-231 [8] = test: Increase in ID1 mRNA expression in human MDA-MB-231 cells at 75 uM after 3 days by qRT-PCR; format: functional, cell-based
HCT-116 [9] = test: Decrease in TP53 protein expression in human HCT116 cells assessed as protein levels at 25 uM after 3 days by Western blotting; format: functional; parameters: scale not given: the % may be the effect or the level left; outline: as §1
MDA-MB-231 [10] = test: Increase in VEGFA mRNA expression in human MDA-MB-231 cells at 75 uM after 3 days by qRT-PCR; format: functional, cell-based
HCT-116 [11] = test: Increase in EGR1 protein expression in human HCT116 cells after 3 days by Western blotting; format: functional, cell-based; outline: as §1
HCT-116 [12] = test: Suppression of TP53 protein expression in human HCT116 cells at 20 uM after 3 days by Western blotting; format: functional, cell-based; outline: as §1
HCT-116 [13] = test: Decrease in EGR1 protein expression in human HCT116 cells after 24 hrs by Western blotting; format: functional, cell-based; outline: as §1
MDA-MB-231 [14] = test: Decrease in EGR1 protein expression in human MDA-MB-231 cells at >45 uM after 3 days by Western blotting relative to control; format: functional; outline: as §1
MDA-MB-231 [15] = test: Increase in NQO1 mRNA expression in human MDA-MB-231 cells at 75 uM after 3 days by qRT-PCR; format: functional, cell-based
MDA-MB-231 [16] = test: Suppression of TP53 mRNA expression in human MDA-MB-231 cells at 60 uM after 3 days by qRT-PCR; format: functional, cell-based
MDA-MB-231 [17] = test: Increase in TGF-beta1 mRNA expression in human MDA-MB-231 cells at 45 uM after 3 days by qRT-PCR; format: functional, cell-based
MDA-MB-231 [18] = test: Increase in VEGFA mRNA expression in human MDA-MB-231 cells at 45 uM after 3 days by qRT-PCR; format: functional, cell-based
MDA-MB-231 [19] = test: Increase in EGR1 mRNA expression in human MDA-MB-231 cells at 75 uM after 3 days by qRT-PCR relative to control; format: functional
MDA-MB-231 [20] = test: Increase in ID1 mRNA expression in human MDA-MB-231 cells at 60 uM after 3 days by qRT-PCR; format: functional, cell-based
HCT-116 [21] = test: Suppression of TP53 protein expression in human HCT116 cells at 25 uM after 3 days by Western blotting; format: functional, cell-based; outline: as §1
MDA-MB-231 [22] = test: Suppression of TP53 mRNA expression in human MDA-MB-231 cells at 75 uM after 3 days by qRT-PCR; format: functional, cell-based
MDA-MB-231 [23] = test: Increase in ID1 mRNA expression in human MDA-MB-231 cells at 45 uM after 3 days by qRT-PCR; format: functional, cell-based
HCT-116 [24] = test: Increase in EGR1 mRNA expression in human HCT116 cells after 24 hrs by qRT-PCR; format: functional, cell-based
MDA-MB-231 [25] = test: Increase in VEGFA mRNA expression in human MDA-MB-231 cells at 60 uM after 3 days by qRT-PCR; format: functional, cell-based
MDA-MB-231 [26] = test: Increase in TGF-beta1 mRNA expression in human MDA-MB-231 cells at 60 uM after 3 days by qRT-PCR; format: functional, cell-based
MDA-MB-231 [27] = test: Growth inhibition of human MDA-MB-231 cells after 3 days; format: functional, cell-based; outline: as §2
HCT-116 [28] = test: Decrease in TP53 mRNA level in human HCT116 cells at >=15 uM after 3 days by qRT-PCR
MDA-MB-231 [29] = test: Decrease in TP53 protein level in human MDA-MB-231 cells at 15 uM after 3 days by Western blotting; format: functional, cell-based; outline: as §1
MDA-MB-231 [30] = test: Increase in EGR1 mRNA expression in human MDA-MB-231 cells at 60 uM after 3 days by qRT-PCR relative to control; format: functional
HCT-116 [31] = test: Decrease in TP53 protein expression in human HCT116 cells assessed as protein levels at 20 uM after 3 days by Western blotting; format: functional; parameters: scale not given: the % may be the effect or the level left; outline: as §1
MDA-MB-231 [32] = test: Increase in NQO1 mRNA expression in human MDA-MB-231 cells at 60 uM after 3 days by qRT-PCR; format: functional, cell-based
MDA-MB-231 [33] = test: Increase in sialic acid production in human MDA-MB-231 cells by periodate-resorcinal assay; format: functional, cell-based
MDA-MB-231 [34] = test: Growth inhibition of human MDA-MB-231 cells; format: functional, cell-based
MDA-MB-231 [35] = test: Suppression of MUC1 mRNA expression in human MDA-MB-231 cells by qRT-PCR; format: functional, cell-based
MDA-MB-231 [36] = test: Increase in ID1 mRNA expression in human MDA-MB-231 cells after 3 days by qRT-PCR; format: functional, cell-based
MDA-MB-231 [37] = test: Increase in NQO1 mRNA expression in human MDA-MB-231 cells after 3 days by qRT-PCR; format: functional, cell-based
MDA-MB-231 [38] = test: Increase in TGF-beta1 mRNA expression in human MDA-MB-231 cells after 3 days by qRT-PCR; format: functional, cell-based
MDA-MB-231 [39] = test: Increase in VEGFA mRNA expression in human MDA-MB-231 cells after 3 days by qRT-PCR; format: functional, cell-based

CCCC(=O)OC[C@H]1OC(O)[C@@H](NC(C)=O)[C@@H](OC(=O)CCC)[C@@H]1OC(=O)CCC (some centres undefined)
<=5%: Activity (HCT-116 [9]) | Activity (HCT-116 [31])
inactive: Activity (MDA-MB-231 [3]) | Activity (MDA-MB-231 [8]) | Activity (MDA-MB-231 [10]) | Activity (MDA-MB-231 [15])
2: fold change (FC) (MDA-MB-231 [5]) | fold change (FC) (MDA-MB-231 [14])
>=50: fold change (FC) (HCT-116 [1]) | fold change (FC) (HCT-116 [2])
25: fold change (FC) (MDA-MB-231 [19]) | fold change (FC) (MDA-MB-231 [30])
active: Activity (HCT-116 [4]) | Activity (MDA-MB-231 [6]) | Activity (HCT-116 [7]) | Activity (HCT-116 [11]) | Activity (HCT-116 [12]) | Activity (HCT-116 [13]) | Activity (MDA-MB-231 [16]) | Activity (MDA-MB-231 [17]) | Activity (MDA-MB-231 [18]) | Activity (MDA-MB-231 [20]) | Activity (HCT-116 [21]) | Activity (MDA-MB-231 [22]) | Activity (MDA-MB-231 [23]) | Activity (HCT-116 [24]) | Activity (MDA-MB-231 [25]) | Activity (MDA-MB-231 [26]) | Activity (MDA-MB-231 [27]) | Activity (HCT-116 [28]) | Activity (MDA-MB-231 [29]) | Activity (MDA-MB-231 [32])

CCCC(=O)OC1O[C@H](COC(C)=O)[C@@H](OC(C)=O)[C@H](OC(C)=O)[C@@H]1NC(C)=O (some centres undefined)
active: Activity (MDA-MB-231 [33]) | Activity (MDA-MB-231 [34])

CCCC(=O)OC[C@H]1OC(OC(C)=O)[C@@H](NC(C)=O)[C@@H](OC(C)=O)[C@@H]1OC(C)=O (some centres undefined)
active: Activity (MDA-MB-231 [33]) | Activity (MDA-MB-231 [34]) | Activity (MDA-MB-231 [35])

CC(=O)N[C@@H]1C(OC(C)=O)O[C@H](COC(C)=O)[C@@H](OC(C)=O)[C@@H]1OC(C)=O (some centres undefined)
active: Activity (MDA-MB-231 [33]) | Activity (MDA-MB-231 [35])

CCCC(=O)OC1O[C@H](CO)[C@@H](OC(=O)CCC)[C@H](OC(=O)CCC)[C@@H]1NC(C)=O (some centres undefined)
inactive: Activity (MDA-MB-231 [36]) | Activity (MDA-MB-231 [37]) | Activity (MDA-MB-231 [38]) | Activity (MDA-MB-231 [39])

CCCC(=O)OC[C@H]1OC(OC(=O)CCC)[C@@H](NC(C)=O)[C@@H](OC(=O)CCC)[C@@H]1OC(=O)CCC (some centres undefined)
active: Activity (MDA-MB-231 [33])

Reference: ChEMBL document CHEMBL1153440, “Hexosamine template. A platform for modulating gene expression and for sugar-based drug discovery” (2009)
